# Test results taken from ChEMBL document CHEMBL3758106, “Antitumor Activity of Americanin A Isolated from the Seeds of Phytolacca americana by Regulating the ATM/ATR Signaling Pathway and the Skp2-p27 Axis in Human Colon Cancer Cells” (J Nat Prod, 2015).
# pIC50: −log10 of the molar value. Active and inactive are the calls of the source. The rule behind the calls is not given here.
# Legend:
# [1] = test system: HCT-116; test: Induction of cell cycle arrest in human HCT116 cells assessed as accumulation at G0/G1 phase at 15 uM after 48 hrs by propidium iodide staining-based flow cytometric analysis in presence of RNase A (reference value: 54.3%); format: functional
# [2] = test system: HCT-116; test: Induction of cell cycle arrest in human HCT116 cells assessed as accumulation at G2/M phase at 15 uM after 48 hrs by propidium iodide staining-based flow cytometric analysis in presence of RNase A (reference value: 19.7%); format: functional
# [3] = test system: HCT-116; test: Induction of cell cycle arrest in human HCT116 cells assessed as accumulation at sub-G1 phase at 15 uM after 48 hrs by propidium iodide staining-based flow cytometric analysis in presence of RNase A (reference value: 6.5%); format: functional
# [4] = test system: HCT-116; test: Induction of cell cycle arrest in human HCT116 cells assessed as accumulation at S phase at 30 uM after 48 hrs by propidium iodide staining-based flow cytometric analysis in presence of RNase A (reference value: 16.2%); format: functional
# [5] = test system: HCT-116; test: Induction of apoptosis in human HCT116 cells assessed as viable cells at 7.5 uM after 48 hrs by annexin V-FITC/propidium iodide staining-based flow cytometric analysis (reference value: 91.2%); format: functional; conditions: HCT-116, 48 h, read-out: Activity
# [6] = test system: HCT-116; test: Induction of apoptosis in human HCT116 cells assessed as viable cells at 30 uM after 48 hrs by annexin V-FITC/propidium iodide staining-based flow cytometric analysis (reference value: 91.2%); format: functional; conditions: HCT-116, 48 h, read-out: Activity
# [7] = test system: HCT-116; test: Induction of apoptosis in human HCT116 cells assessed as early apoptotic cells at 30 uM after 48 hrs by annexin V-FITC/propidium iodide staining-based flow cytometric analysis (reference value: 1.6%); format: functional
# [8] = test system: HCT-116; test: Induction of apoptosis in human HCT116 cells assessed as increase in Bim expression after 48 hrs by Western blot analysis; format: functional, cell-based
# Procedure, shortened: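 Cells treated for 48 h and lysed in RIPA buffer (pH 8.0). Total protein was measured by BCA, and equal protein was resolved on 8−13% SDS-PAGE and moved to PVDF. Membranes were blocked in 5% BSA/TBST and given primary antibody overnight at 4 °C, then an HRP secondary for 2 h at RT. Detection by enhanced chemiluminescence.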
# [9] = test system: HCT-116; test: Induction of reactive oxygen species in human HCT116 cells at 30 uM after 48 hrs by DCFH-DA staining-based flow cytometric analysis (reference value: 5.1%); format: functional
# Procedure, shortened: (§1)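 HCT116 cells seeded overnight, then exposed to test compounds, alone or with NAC, for 48 h in complete medium. Loaded with 20 μM DCFH-DA for 30 min; intracellular ROS in 20 000 cells per group read by flow cytometry as histograms.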
# [10] = test system: HCT-116; test: Induction of apoptosis in human HCT116 cells assessed as early apoptotic cells at 30 uM after 48 hrs by annexin V-FITC/propidium iodide staining-based flow cytometric analysis (reference value: 1.1%); format: functional
# [11] = test system: HCT-116; test: Induction of apoptosis in human HCT116 cells assessed as viable cells at 30 uM after 48 hrs by annexin V-FITC/propidium iodide staining-based flow cytometric analysis in presence of NAC (reference value: 87.4%); format: functional; conditions: HCT-116, 48 h, read-out: Activity
# [12] = test system: HCT-116; test: Induction of apoptosis in human HCT116 cells assessed as cleaved PARP level at 30 uM up to 24 hrs by Western blot analysis; format: functional, cell-based
# [13] = test system: HCT-116; test: Induction of apoptosis in human HCT116 cells assessed as cleaved caspase 3 level at 30 uM up to 24 hrs by Western blot analysis in presence of NAC; format: functional, cell-based
# [14] = test system: Mus musculus; test: Toxicity in nude mouse assessed as change in body weight at 5 to 10 mg/kg, ip administered 3 times per week measured on day 41; format: organism-based; conditions: in vivo
# Procedure, shortened: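 Nude mice implanted s.c. in the flank with 2 × 10^6 HCT116 cells. Once tumors reached about 120 mm3, mice were randomized, six per group, to vehicle or compound at 5 or 10 mg/kg ip (200 μL) three times weekly; irinotecan 10 mg/kg ip once weekly as reference. Body weight recorded twice weekly to assess toxicity; study ended day 41.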
# [15] = test system: HCT-116; test: Induction of cell cycle arrest in human HCT116 cells assessed as accumulation at sub-G1 phase at 15 uM after 24 hrs by propidium iodide staining-based flow cytometric analysis in presence of RNase A (reference value: 1.5%); format: functional
# [16] = Downregulation of phosphorylated cyclin B1 at Ser147 expression in human HCT116 cells at 7.5 to 30 uM after 24 hrs by Western blot analysis; format: functional, cell-based; conditions: HCT-116
# Procedure, shortened: (§2)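 HCT116 cells exposed 24 h in complete medium; lysed in RIPA buffer (pH 8.0), protein by BCA, equal loads run on 8–13% SDS-PAGE, PVDF transfer, blocked in 5% BSA/TBST, primary antibodies overnight at 4 °C, HRP secondaries 2 h RT, ECL detection; β-actin as loading control.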
# [17] = Downregulation of cdc2 expression in human HCT116 cells at 7.5 to 30 uM after 24 hrs by Western blot analysis; format: functional, cell-based; conditions: HCT-116; procedure, shortened: as §2
# [18] = Upregulation of phosphorylated ATM expression in human HCT116 cells at 1 hr by Western blot analysis; format: functional, cell-based; conditions: HCT-116
# [19] = Downregulation of ATM expression in human HCT116 cells at 30 uM after 1 hr by Western blot analysis; format: functional, cell-based; conditions: HCT-116, TDE = time-dependent effect
# Procedure, shortened: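 HCT116 cells exposed for 1 h in complete medium; RIPA lysates quantified by BCA, equal protein separated on 8–13% SDS-PAGE, transferred to PVDF, probed with primary antibodies overnight at 4 °C and HRP secondaries, chemiluminescence read-out.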
# [20] = Upregulation of MDM2 expression in human HCT116 cells at 7.5 to 30 uM after 24 hrs by Western blot analysis; format: functional, cell-based; conditions: HCT-116
# [21] = test system: HCT-116; test: Induction of reactive oxygen species in human HCT116 cells after 48 hrs by DCFH-DA staining-based flow cytometric analysis; format: functional, cell-based; procedure, shortened: as §1
# [22] = test system: RKO; test: Antiproliferative activity against human RKO cells after 24 to 72 hrs by SRB assay; format: functional, cell-based
# Procedure, shortened: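 Cells grown in 96-well plates (RPMI 1640; MRC-5 in MEM, 10% FBS, antibiotics) with compound […]; fixed in 10% TCA 30 min at 4 °C, stained 0.4% SRB in 1% acetic acid 1 h, dye dissolved in 10 mM Tris pH 10.0, A515 read; viability as % of solvent control, IC50 by nonlinear regression; mean of three independent experiments.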
# [23] = test system: HCT-116; test: Induction of morphological change in human HCT116 cells assessed as loss of contact with adjacent cells at 30 uM after 24 to 48 hrs by phase contrast microscopic analysis; format: functional, cell-based
# Procedure, shortened: (§3)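 HCT116 cells incubated with compound for 24 h, then viewed and photographed under phase-contrast microscopy; also examined at 48 h.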
# [24] = test system: HCT-116; test: Induction of morphological change in human HCT116 cells assessed as loss of contact with surface of culture dish at 30 uM after 24 to 48 hrs by phase contrast microscopic analysis; format: functional, cell-based; procedure, shortened: as §3
# [25] = test system: HCT-116; test: Induction of apoptosis in human HCT116 cells assessed as cleaved PARP level at 30 uM up to 48 hrs by Western blot analysis in presence of NAC
smiles,measurement,setting,value
O=C/C=C/c1ccc2c(c1)O[C@@H](CO)[C@H](c1ccc(O)c(O)c1)O2 [AMERICANIN A],Activity,[1],23.4%
same,Activity,[2],20.3%
same,Activity,[3],37.9%
same,Activity,[4],8.4%
same,viability at 7.5 µM,[5],84.6%
same,viability at 30 µM,[6],30.6%
same,Activity,[7],32.8%
same,Activity,[8],Dose-dependent effect
same,Activity,[9],47.4%
same,Activity,[10],7%
same,viability at 30 µM,[11],73.2%
same,Activity,[12],Active
same,Activity,[13],inactive
same,Activity,[14],Non-toxic
same,Activity,[15],3%
same,Activity,[16],Active
same,Activity,[17],Active
same,Activity,[18],Dose-dependent effect
same,Activity,[19],tde
same,Activity,[20],Active
same,Activity,[21],Dose-dependent effect
same,pIC50,[22],4.61
same,Activity,[23],Active
same,Activity,[24],Active
same,Activity,[25],inactive
